Measurements pooled from the literature.
Each line is one published result; the experiments were not run side by side.
CYP3A4: Cytochrome P450 3A4 (CYP3A4, Homo sapiens, UniProt P08684)
MMP13: Collagenase 3 (MMP13, Homo sapiens, UniProt P45452)
JAK1: Tyrosine-protein kinase JAK1 (JAK1, Homo sapiens, UniProt P23458)
LNPEP: Leucyl-cystinyl aminopeptidase (LNPEP, Homo sapiens, UniProt Q9UIQ6)
SLCO1B1: Solute carrier organic anion transporter family member 1B1 (SLCO1B1, Homo sapiens, UniProt Q9Y6L6)

Compound	target	test	system	conditions	IC50
Nc1nc(N)c2nc(CNc3ccc(C(=O)NCCc4ccccc4)cc3)cnc2n1	CYP3A4	enzyme activity, inhibitor, luciferase			11200 nM
Cc1noc(-c2cc3cc(-c4nc(C(=O)NCc5ccccc5)[nH]c4C)ccc3[nH]2)n1	MMP13	enzyme activity, inhibitor, FRET			2.3 nM
CCC1CN(C(=O)NCC(F)(F)F)CC1NCc1ccc(C)nc1-c1cnc2[nH]ccc2c1 (centres unmarked)	JAK1	enzyme activity, inhibitor, ADP detection			500 nM
O=C(NCCN1CCCC1)c1cc(-c2ccc(CN3CCOCC3)cc2)nc2ccc(F)cc12	CYP3A4	enzyme activity, inhibitor	human, liver microsomes		> 100000 nM
Cn1nc(C(=O)NCc2ccc(C(=O)O)cc2)cc1-c1ccc2[nH]c(-c3ccncn3)cc2c1	MMP13	enzyme activity, inhibitor, FRET			0.81 nM
Cc1ncsc1-c1ccc(CNC(=O)[C@@H]2C[C@H](O)CN2C(=O)[C@@H](NC(=O)C2(F)CC2)C(C)(C)C)c(OCCc2ccc(CN3CCN(c4cc(-c5ccccc5O)nnc4N)CC3)cc2)c1	Protein polybromo-1, bromodomain (PBRM1, Homo sapiens, UniProt Q86U86)	cell-free assay, TR-FRET			1100 nM
O=C(COc1ccccc1Br)NCCc1nc2ccccc2[nH]1	Cruzipain (Trypanosoma cruzi, UniProt P25779)	enzyme activity, inhibitor			400 nM
Fc1ccc(Nc2c(-c3ccccn3)nc3ccc(C4CC4)cn23)cc1	CYP3A4	enzyme activity, inhibitor			1600 nM
CC(C)[C@H](CO)Nc1nc(Nc2cccc(Cl)c2)c2ncn(C(C)C)c2n1	Serine/threonine-protein kinase PAK 4 (PAK4, Homo sapiens, UniProt O96013)	enzyme activity, inhibitor		lysate	> 10000 nM
COc1ccc2c(Oc3ccc4c(C(=O)Nc5ccccc5N)cccc4c3)ccnc2c1	JAK1	enzyme activity, inhibitor			> 500 nM
Cn1cc(-c2cc3cc(-c4cc(C(=O)NCc5ccc(C(=O)O)cc5)nn4C)ccc3[nH]2)cn1	MMP13	enzyme activity, inhibitor, FRET			1.6 nM
O=S(=O)(Nc1cccc(-c2nnn[nH]2)c1)c1ccc(C(F)(F)F)c(F)c1	LNPEP	enzyme activity, inhibitor, fluorescence			7500 nM
CC[C@@H](C(=O)Nc1ccc(C(N)=O)c(F)c1)n1cc(OC)c(-c2cc(Cl)ccc2-n2cc(C(F)(F)F)nn2)cc1=O	Coagulation factor XII (F12, Homo sapiens, UniProt P00748)	enzyme activity, inhibitor			> 2000 nM
Cn1ccc2ccc(S(=O)(=O)Nc3cccc(-c4nnn[nH]4)c3)cc21	LNPEP	enzyme activity, inhibitor, fluorescence			12700 nM
O=C1Nc2ccccc2C1=O	Aldehyde dehydrogenase, mitochondrial (ALDH2, Homo sapiens, UniProt P05091)	enzyme activity, inhibitor, absorbance			> 160000 nM
Cc1cc(N2CCc3c(c(C)nn3CC34CCC(NC(=O)[C@@H]5COCCN5)(CC3)CC4)C2)c2cnn(C)c2n1	Toll-like receptor 7 (TLR7, Homo sapiens, UniProt Q9NYK1)	IL-6 release, inhibitor			0.7 nM
CN1CCN(c2ccc(Nc3ncc4cc(C#N)c(=O)n(C5CCCC5)c4n3)cc2)CC1	Calcium/calmodulin-dependent protein kinase type II subunit gamma (CAMK2G, Homo sapiens, UniProt Q13555)	enzyme activity, inhibitor			3870 nM
O=C(O)c1cccnc1Nc1cccc(C(F)(F)F)c1	SLCO1B1	transporter uptake, inhibitor, fluorescence	CHO	30 min, pH 7.4	3700 nM
O=c1ccc2c(OCCCCOc3cccc(O)c3)c3ccoc3cc2o1	Potassium voltage-gated channel subfamily A member 3 (Kcna3, Mus musculus, UniProt P16390)	ion current, inhibitor, patch clamp			139 nM
CCOc1ccc2c(-c3cc(C)nc(Nc4cc(OC)cc(C(F)(F)F)c4)n3)cnn2n1	Dual specificity protein kinase CLK2 (CLK2, Homo sapiens, UniProt P49760)	enzyme activity, inhibitor			> 10000 nM
CCOC(=O)[C@H](CCc1ccccc1)N[C@@H](C)C(=O)N1[C@H](C(=O)O)C[C@@H]2CCC[C@@H]21	SLCO1B1	transporter uptake, inhibitor, fluorescence	CHO	30 min, pH 7.4	4000 nM
CN(c1cccc(-c2nnn[nH]2)c1)S(=O)(=O)c1cc(Br)c(Cl)s1	LNPEP	enzyme activity, inhibitor, fluorescence			11800 nM
N[C@@H](CC(=O)N1CCN(C(c2ccc(F)cc2)c2ccc(F)cc2)CC1)C(=O)N1Cc2ccccc2C1	Lysosomal Pro-X carboxypeptidase (PRCP, Homo sapiens, UniProt P42785)	enzyme activity, inhibitor			8430 nM
